Key:
[1] = system: Trypanosoma cruzi; assay: Antichagasic activity against Trypanosoma cruzi CL-B5 epimastigotes […] assessed as growth inhibition after 72 hrs by beta galactosidase reporter gene assay; assay type: functional, organism-based
Method in brief: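 Then CPRG (200 µM final, pH 7.4) in Triton X-100 added for 3 h at 37 °C, A595 read. Triplicates, three independent runs; IC50 from dose–response of %growth inhibition, mean ± SD.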

[2] = system: Trichomonas vaginalis; assay: Trichomonacidal activity against metronidazole-sensitive Trichomonas vaginalis JH31A#4 trophozoites after 24 hrs by resazurin dye based fluorescence assay; assay type: functional, organism-based; settings: JH31A#4, 24 h
Method in brief: (§1)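 Trophozoites in TYM with 10% FBS, 37 °C, 5% CO₂, seeded at 10⁵/mL in glass tubes. After 5 h, compounds added at 9.37–300 µM final (DMSO <0.2%). Viability read by resazurin fluorimetry after 24 h at 37 °C. Metronidazole 25 µM as reference. At least two runs in triplicate; IC50 with 95% limits by probit.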

[3] = Cytotoxicity against mouse L929 cells after 48 hrs by resazurin assay; assay type: cell-based; settings: read-out: LC50
Method in brief: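 L929 fibroblasts, 15×10^3 cells/well in MEM, attached 3 h. Exposed to compounds for 48 h at 37 °C, 5% CO2. Resazurin (2 mM solution in PBS) added for 3 h; fluorescence read at 535/590 nm to give % cytotoxicity. Triplicate wells, three independent runs. LC50 taken from concentration vs %C curves, mean ± SD.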

[4] = Selectivity index, ratio of LC50 for mouse L929 cells to IC50 for Trypanosoma cruzi CL-B5 lacZ epimastigotes […]; assay type: toxicity, cell-based; settings: read-out: Ratio LC50/IC50
Method in brief: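 SI = LC50 (L929, 48 h resazurin) / epimastigote IC50. […] CPRG (200 µM final, 0.9% Triton X-100, pH 7.4) added for 3 h at 37 °C, A595 read. Triplicates, n = 3; IC50 from %EGI curves.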

[5] = Selectivity index, ratio of LC50 for mouse L929 cells to IC50 for Trypanosoma cruzi CL-B5 lacZ amastigotes in mouse L929 cells; assay type: toxicity, cell-based; settings: read-out: Ratio LC50/IC50
Method in brief: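 SI = LC50 (L929, 48 h resazurin) / amastigote IC50. Amastigotes: L929 cells (10,000/well, MEM) infected overnight at 33 °C with CL-B5 lacZ tissue-culture trypomastigotes (1:6 cell:parasite), washed, then exposed to compounds for 7 days. CPRG (400 µM final, 3% Triton X-100, pH 7.4) added for 3 h at 37 °C, A595 read. Triplicates; IC50 from %AGI curves. Assayed only when epimastigote SI warranted.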

[6] = system: Trypanosoma cruzi; assay: Antichagasic activity against Trypanosoma cruzi CL-B5 intracellular amastigotes in mouse L929 cells assessed as growth inhibition after 7 days by beta galactosidase reporter gene assay; assay type: functional, organism-based; settings: CL-B5, L929, 168 h
Method in brief: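 L929 fibroblasts (10,000/well, MEM) infected overnight at 33 °C, 5% CO₂ with CL-B5 lacZ tissue-culture trypomastigotes (1:6 cell:parasite). Washed, then 7 days with compound in fresh MEM. CPRG (400 µM final, pH 7.4) in 3% Triton X-100 for 3 h at 37 °C, A595. Triplicates; IC50 from %amastigote growth inhibition curves, mean ± SD.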

[7] = system: Trichomonas vaginalis; assay: Trichomonacidal activity against metronidazole-resistant Trichomonas vaginalis IR78 trophozoites after 24 hrs by resazurin dye based fluorescence assay; assay type: functional, organism-based; settings: IR78, 24 h; method in brief: as §1
[8] = Selectivity index, ratio of CC50 for african green monkey Vero cells to IC50 for metronidazole-sensitive Trichomonas vaginalis JH31A#4 trophozoites; assay type: functional
Method in brief: (§2)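 Selectivity index = Vero CC50 (24 h resazurin, probit) divided by trophozoite IC50 (24 h resazurin, probit) for the named T. vaginalis isolate.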

[9] = Cytotoxicity against african green monkey Vero cells assessed as inhibition of cell growth after 24 hrs by resazurin dye based fluorescence assay; settings: chlorocebus sabaeus
Method in brief: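 Vero CCL-81 cells (50,000/well, RPMI with 10% FBS) attached 6 h at 37 °C, then 24 h with compound. Resazurin added for 3 h, fluorescence at ex 535/em 590 nm. Triplicates in two independent assays; CC50 and 95% confidence limits by probit analysis.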

[10] = Selectivity index, ratio of CC50 for african green monkey Vero cells to IC50 for metronidazole-resistant Trichomonas vaginalis IR78 trophozoites; assay type: functional; method in brief: as §2
[11] = Cytotoxicity against african green monkey Vero cells assessed as inhibition of cell growth at 300 uM after 24 hrs by resazurin dye based fluorescence assay; settings: chlorocebus sabaeus, read-out: Activity

| Compound | IC50 [1] | IC50 [2] | CC50 at 48 h [3] | selectivity ratio [4] | selectivity ratio [5] | IC50 [6] | IC50 [7] | Ratio CC50/IC50 [8] | CC50 at 24 h [9] | Ratio CC50/IC50 [10] | inhibition at 24 h, 300 µM [11] |
| --- | --- | --- | --- | --- | --- | --- | --- | --- | --- | --- | --- |
| COCCOc1c2cc([N+](=O)[O-])ccc2nn1Cc1ccccc1 | > 256 µM | 107 µM | > 256 µM |  |  |  |  |  |  |  |  |
| NC(=O)CCCn1c2ccc([N+](=O)[O-])cc2c(=O)n1Cc1ccccc1 | 31 µM | 104 µM | > 256 µM | > 8.26 |  |  |  |  |  |  |  |
| COC(=O)Cn1c2ccc([N+](=O)[O-])cc2c(=O)n1Cc1ccccc1 | 26.2 µM | 535 µM | 129 µM | 4.92 |  |  |  |  |  |  |  |
| COC(=O)CCn1c2ccc([N+](=O)[O-])cc2c(=O)n1Cc1ccccc1 | 9.19 µM | 376 µM | > 256 µM | > 27.9 | > 87.4 | 2.93 µM |  |  |  |  |  |
| COC(=O)COc1c2cc([N+](=O)[O-])ccc2nn1Cc1ccccc1 | 145 µM |  | > 256 µM | > 1.77 |  |  |  |  |  |  |  |
| Cc1ncc([N+](=O)[O-])n1CCO [METRONIDAZOLE] |  | 1.43 µM |  |  |  |  | 5.78 µM | >100 | > 600 µM | >100 |  |
| CNC(=O)CCCn1c2ccc([N+](=O)[O-])cc2c(=O)n1Cc1ccccc1 | 13.3 µM | 182 µM | > 256 µM | > 19.3 | > 171 | 1.5 µM |  |  |  |  |  |
| CC(=O)OCCn1c2ccc([N+](=O)[O-])cc2c(=O)n1Cc1ccccc1 | 5.43 µM | 266 µM | > 256 µM | > 47.1 | > 1024 | 0.25 µM |  |  |  |  |  |
| C=Cn1c2ccc([N+](=O)[O-])cc2c(=O)n1Cc1ccccc1 | 2.75 µM | 258 µM | 160 µM | 58.4 | 341 | 0.47 µM |  |  |  |  |  |
| O=C(O)CCCn1c2ccc([N+](=O)[O-])cc2c(=O)n1Cc1ccccc1 | > 256 µM |  | > 256 µM |  |  |  |  |  |  |  |  |
| COc1c2cc([N+](=O)[O-])ccc2nn1C |  | 18.5 µM |  |  |  |  |  |  |  |  |  |
| O=[N+]([O-])c1ccc2nn(Cc3ccccc3)c(OCCOc3c4cc([N+](=O)[O-])ccc4nn3Cc3ccccc3)c2c1 | > 256 µM |  | > 256 µM |  |  |  |  |  |  |  |  |
| O=c1c2cc([N+](=O)[O-])ccc2n(CCCO)n1Cc1ccccc1 | 1.68 µM | 128 µM | > 256 µM | > 152 | > 1024 | 0.25 µM |  |  |  |  |  |
| COC(=O)CN1c2ccc([N+](=O)[O-])cc2C(=O)N(Cc2ccccc2)C1C(=O)OC (stereo not drawn) | > 256 µM | 58.2 µM | 205 µM | < 0.8 |  |  |  |  |  |  |  |
| O=C(O)CCn1c2ccc([N+](=O)[O-])cc2c(=O)n1Cc1ccccc1 | > 256 µM |  | > 256 µM |  |  |  |  |  |  |  |  |
| CC(=O)n1c2ccc([N+](=O)[O-])cc2c(=O)n1Cc1ccccc1 | > 256 µM | 213 µM | > 256 µM |  |  |  |  |  |  |  |  |
| C=CCn1c2ccc([N+](=O)[O-])cc2c(=O)n1Cc1ccccc1 | 4.19 µM | 359 µM | 192 µM | 45.9 | 122 | 1.58 µM |  |  |  |  |  |
| O=c1c2cc([N+](=O)[O-])ccc2n(CCCBr)n1Cc1ccccc1 | 2.9 µM | 80.2 µM | 25.2 µM | 8.69 |  |  |  |  |  |  |  |
| O=C(c1ccccc1)n1c2ccc([N+](=O)[O-])cc2c(=O)n1Cc1ccccc1 | > 256 µM | 197 µM | 146 µM | < 0.57 |  |  |  |  |  |  |  |

| Compound | IC50 [1] | IC50 [2] | CC50 at 48 h [3] | selectivity ratio [4] | selectivity ratio [5] | IC50 [6] | IC50 [7] | Ratio CC50/IC50 [8] | CC50 at 24 h [9] | Ratio CC50/IC50 [10] | inhibition at 24 h, 300 µM [11] |
| --- | --- | --- | --- | --- | --- | --- | --- | --- | --- | --- | --- |
| NC(=O)CN1c2ccc([N+](=O)[O-])cc2C(=O)N(Cc2ccccc2)C1C(N)=O (stereo not drawn) | > 256 µM |  | > 256 µM |  |  |  |  |  |  |  |  |
| Cc1ccc(S(=O)(=O)n2c3ccc([N+](=O)[O-])cc3c(=O)n2Cc2ccccc2)cc1 | 28.8 µM | 151 µM | > 256 µM | > 8.9 |  |  |  |  |  |  |  |
| C#CCn1c2ccc([N+](=O)[O-])cc2c(=O)n1Cc1ccccc1 | 10.8 µM | 261 µM | 195 µM | 18.1 | 64.7 | 3.02 µM |  |  |  |  |  |
| O=c1c2cc([N+](=O)[O-])ccc2n(CCBr)n1Cc1ccccc1 | 2.13 µM | 348 µM | > 256 µM | > 120 | > 225 | 1.14 µM |  |  |  |  |  |
| O=[N+]([O-])c1ccc2nn(Cc3ccccc3)c(OCCO)c2c1 | > 256 µM | 9.82 µM | > 256 µM |  |  |  | 49.8 µM | >30.5 | > 300 µM | >6 | 14.7% |
| CCOC(=O)CCCn1c2ccc([N+](=O)[O-])cc2c(=O)n1Cc1ccccc1 | 11.1 µM | 192 µM | 78.1 µM | 7.01 |  |  |  |  |  |  |  |
| N#CCn1c2ccc([N+](=O)[O-])cc2c(=O)n1Cc1ccccc1 | 11.7 µM |  | > 256 µM | > 21.9 | > 73.1 | 3.5 µM |  |  |  |  |  |
| CCOCCCn1c2ccc([N+](=O)[O-])cc2c(=O)n1Cc1ccccc1 | 6.57 µM | 362 µM | 170 µM | 25.9 | 51.5 | 3.31 µM |  |  |  |  |  |
| O=c1c2cc([N+](=O)[O-])ccc2n(CCOc2c3cc([N+](=O)[O-])ccc3nn2Cc2ccccc2)n1Cc1ccccc1 | > 256 µM |  | > 256 µM |  |  |  |  |  |  |  |  |
| COCCn1c2ccc([N+](=O)[O-])cc2c(=O)n1Cc1ccccc1 | 6.56 µM | 285 µM | > 256 µM | > 39 | > 112 | 2.29 µM |  |  |  |  |  |
| CCOC(=O)CCCOc1c2cc([N+](=O)[O-])ccc2nn1Cc1ccccc1 | 25.1 µM | 20.6 µM | > 256 µM | > 10.2 | > 10.1 | 25.4 µM |  |  |  |  |  |
| COC(=O)C1Nc2ccc([N+](=O)[O-])cc2C(=O)N1Cc1ccccc1 (stereo not drawn) | 216 µM |  | > 256 µM | > 1.18 |  |  |  |  |  |  |  |
| CCOC(=O)n1c2ccc([N+](=O)[O-])cc2c(=O)n1Cc1ccccc1 | 49 µM | 419 µM | 122 µM | 2.49 |  |  |  |  |  |  |  |
| O=[N+]([O-])c1ccc2nn(Cc3ccccc3)c(OCCBr)c2c1 | > 256 µM | 64.8 µM | > 256 µM |  |  |  |  |  |  |  |  |
| CN(C)C(=O)CCCn1c2ccc([N+](=O)[O-])cc2c(=O)n1Cc1ccccc1 | 3.86 µM | 48.9 µM | > 256 µM | > 66.3 | > 474 | 0.54 µM |  | >6.1 | > 300 µM |  | < 20% |
| O=C(OCc1ccccc1)n1c2ccc([N+](=O)[O-])cc2c(=O)n1Cc1ccccc1 | 43.6 µM | 589 µM | 86.1 µM | 1.97 |  |  |  |  |  |  |  |
| NC(=O)C1Nc2ccc([N+](=O)[O-])cc2C(=O)N1Cc1ccccc1 (stereo not drawn) | > 256 µM |  | > 256 µM |  |  |  |  |  |  |  |  |
| COC(=O)CCOc1c2cc([N+](=O)[O-])ccc2nn1Cc1ccccc1 | > 256 µM | 43 µM | > 256 µM |  |  |  |  | >7 | > 300 µM |  | < 20% |

— ChEMBL document CHEMBL3792306, “Antichagasic and trichomonacidal activity of 1-substituted 2-benzyl-5-nitroindazolin-3-ones and 3-alkoxy-2-benzyl-5-nitro-2H-indazoles” (Eur J Med Chem, 2016)
